Test results published in ChEMBL document CHEMBL5696442, “Discovery of type II inhibitors of TGFβ-activated kinase 1 (TAK1) and mitogen-activated protein kinase kinase kinase kinase 2 (MAP4K2)” (J Med Chem, 2015).
Calls of active or inactive are those of the source. The calls are words filed in the database; no cut-off is given here.

Key:
[1] = Half life in Swiss albino mouse at 1 mg/kg, iv measured upto 24 hrs by LC/MS/MS analysis; type: ADME, organism-based; conditions: in vivo
In short: (§1)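 Male Swiss albino mice. […] Blood was taken into K2EDTA from three mice per time point, from 0 to 24 h. Plasma was precipitated with acetonitrile and analysed by LC/MS/MS (LLOQ 1.138 ng/mL).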

[2] = target: T1, Mitogen-activated protein kinase kinase kinase kinase 2 (Homo sapiens, UniProt Q12851); test: Inhibition of MAP4K2 (unknown origin) Lys1 labeling site by KiNativ Profiling analysis
T1 sequence (Q12851 whole entry): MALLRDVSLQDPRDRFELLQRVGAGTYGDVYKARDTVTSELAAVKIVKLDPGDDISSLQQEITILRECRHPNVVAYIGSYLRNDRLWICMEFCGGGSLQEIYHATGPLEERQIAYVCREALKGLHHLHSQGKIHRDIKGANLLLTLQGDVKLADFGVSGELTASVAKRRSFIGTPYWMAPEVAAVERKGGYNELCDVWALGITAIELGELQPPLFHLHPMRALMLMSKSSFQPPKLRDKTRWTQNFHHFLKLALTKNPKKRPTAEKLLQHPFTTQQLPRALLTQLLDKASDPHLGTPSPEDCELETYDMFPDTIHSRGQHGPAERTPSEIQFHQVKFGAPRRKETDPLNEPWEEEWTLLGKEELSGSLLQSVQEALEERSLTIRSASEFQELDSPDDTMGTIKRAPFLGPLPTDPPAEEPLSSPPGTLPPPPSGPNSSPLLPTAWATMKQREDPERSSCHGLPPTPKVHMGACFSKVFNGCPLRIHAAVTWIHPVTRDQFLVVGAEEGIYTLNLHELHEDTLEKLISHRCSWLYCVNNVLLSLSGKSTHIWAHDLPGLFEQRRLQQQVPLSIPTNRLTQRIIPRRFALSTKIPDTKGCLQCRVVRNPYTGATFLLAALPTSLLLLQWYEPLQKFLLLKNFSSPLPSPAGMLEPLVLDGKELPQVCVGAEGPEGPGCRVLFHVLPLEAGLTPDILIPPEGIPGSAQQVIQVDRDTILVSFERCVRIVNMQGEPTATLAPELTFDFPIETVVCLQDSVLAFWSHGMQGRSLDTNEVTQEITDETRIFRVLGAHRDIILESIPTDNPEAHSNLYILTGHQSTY

[3] = Oral bioavailability in Swiss albino mouse at 10 mg/kg measured upto 24 hrs by LC/MS/MS analysis; type: ADME, organism-based; conditions: in vivo
In short: (§2)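 Blood was taken at 0, 0.25, 0.5, 1, 2, 4, 6, 8, 12 and 24 h from three mice per time point, into K2EDTA. Plasma was acetonitrile-precipitated and analyzed by LC/MS/MS (LLOQ 1.138 ng/mL).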

[4] = Cmax in Swiss albino mouse at 1 mg/kg, iv measured upto 24 hrs by LC/MS/MS analysis; type: ADME, organism-based; conditions: in vivo; in short: as §1
[5] = target: T2, Mitogen-activated protein kinase 14 (Homo sapiens, UniProt Q16539); test: Inhibition of p38 alpha (unknown origin) by KiNativ Profiling analysis
T2 sequence (Q16539 whole entry): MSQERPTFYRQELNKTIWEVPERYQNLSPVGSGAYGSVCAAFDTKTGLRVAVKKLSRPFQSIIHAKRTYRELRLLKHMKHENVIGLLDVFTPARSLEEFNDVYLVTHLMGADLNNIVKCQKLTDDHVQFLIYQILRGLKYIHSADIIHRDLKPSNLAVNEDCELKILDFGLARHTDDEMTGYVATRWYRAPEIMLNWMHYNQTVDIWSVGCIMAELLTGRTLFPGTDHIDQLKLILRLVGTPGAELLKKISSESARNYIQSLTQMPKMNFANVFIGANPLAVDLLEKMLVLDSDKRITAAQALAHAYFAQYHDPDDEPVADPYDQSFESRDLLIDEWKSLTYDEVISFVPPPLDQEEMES

[6] = target: T3, Mitogen-activated protein kinase kinase kinase kinase 2 (Homo sapiens) (UniProt Q12851); test: Inhibition of MAP4K2 Lys1 labeling site in human A-375 cells at 0.5 uM by KiNativ Profiling analysis relative to control; type: cell-based
T3 sequence (whole entry): T1 sequence (Q12851 whole entry)

[7] = AUC last in Swiss albino mouse at 1 mg/kg, iv measured upto 24 hrs by LC/MS/MS analysis; type: ADME, organism-based; conditions: in vivo; in short: as §1
[8] = target: T4, Mitogen-activated protein kinase kinase kinase 7 (Homo sapiens) (UniProt O43318); test: Inhibition of TAK1 Lys2 labeling site in human A-375 cells at 0.5 uM by KiNativ Profiling analysis relative to control; type: cell-based
T4 sequence (whole entry): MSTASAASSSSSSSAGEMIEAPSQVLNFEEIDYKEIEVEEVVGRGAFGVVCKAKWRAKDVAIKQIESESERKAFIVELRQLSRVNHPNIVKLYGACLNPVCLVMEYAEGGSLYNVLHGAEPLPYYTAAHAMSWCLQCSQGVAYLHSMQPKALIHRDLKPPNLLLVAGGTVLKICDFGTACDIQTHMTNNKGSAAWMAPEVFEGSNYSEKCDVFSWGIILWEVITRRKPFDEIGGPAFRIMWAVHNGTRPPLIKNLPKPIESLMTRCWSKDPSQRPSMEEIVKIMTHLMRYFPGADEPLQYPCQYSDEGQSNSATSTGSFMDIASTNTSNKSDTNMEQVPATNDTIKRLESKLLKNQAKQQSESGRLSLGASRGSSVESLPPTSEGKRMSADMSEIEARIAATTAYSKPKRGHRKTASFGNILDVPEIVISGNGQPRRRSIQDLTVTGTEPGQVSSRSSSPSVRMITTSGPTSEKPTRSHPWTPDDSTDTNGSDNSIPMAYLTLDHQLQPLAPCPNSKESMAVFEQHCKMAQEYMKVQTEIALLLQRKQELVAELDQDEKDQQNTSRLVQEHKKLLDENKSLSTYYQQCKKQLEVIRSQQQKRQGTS

[9] = Cmax in Swiss albino mouse at 10 mg/kg, po measured upto 24 hrs by LC/MS/MS analysis; type: ADME, organism-based; conditions: in vivo
[10] = target: T2, Mitogen-activated protein kinase 14; test: Inhibition of p38 alpha in human Huh-7 cell lysate at 1 uM by KiNativ Profiling analysis relative to control; type: subcellular
[11] = target: Tyrosine-protein kinase Fer (Homo sapiens, UniProt P16591); test: Inhibition of FER (unknown origin) ACT labeling site by KiNativ Profiling analysis
Chain of Tyrosine-protein kinase Fer (P16591 whole entry): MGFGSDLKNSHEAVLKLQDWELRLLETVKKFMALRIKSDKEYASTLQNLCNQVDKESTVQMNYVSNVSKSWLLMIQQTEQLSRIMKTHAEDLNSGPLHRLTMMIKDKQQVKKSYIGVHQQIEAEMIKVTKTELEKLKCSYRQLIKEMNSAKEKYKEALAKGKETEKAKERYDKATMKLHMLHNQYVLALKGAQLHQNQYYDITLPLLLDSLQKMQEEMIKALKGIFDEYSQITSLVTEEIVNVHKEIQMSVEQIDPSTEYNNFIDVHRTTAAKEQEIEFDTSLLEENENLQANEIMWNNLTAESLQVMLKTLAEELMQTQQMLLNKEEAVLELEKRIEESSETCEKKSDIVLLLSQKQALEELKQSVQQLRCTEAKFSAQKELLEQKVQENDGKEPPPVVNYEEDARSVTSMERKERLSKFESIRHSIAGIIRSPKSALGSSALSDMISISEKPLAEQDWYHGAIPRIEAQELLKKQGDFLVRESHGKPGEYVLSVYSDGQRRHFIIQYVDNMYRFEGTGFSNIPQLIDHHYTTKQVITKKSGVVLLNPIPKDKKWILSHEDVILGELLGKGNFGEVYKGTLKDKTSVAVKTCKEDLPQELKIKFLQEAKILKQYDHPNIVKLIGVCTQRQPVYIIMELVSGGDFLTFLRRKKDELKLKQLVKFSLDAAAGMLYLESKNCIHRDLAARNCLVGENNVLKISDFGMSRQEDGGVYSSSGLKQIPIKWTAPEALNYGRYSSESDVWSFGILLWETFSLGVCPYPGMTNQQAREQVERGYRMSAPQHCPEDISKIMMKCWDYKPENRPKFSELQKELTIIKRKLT

[12] = AUC last in Swiss albino mouse at 10 mg/kg, po measured upto 24 hrs by LC/MS/MS analysis; type: ADME, organism-based; conditions: in vivo
[13] = target: Tyrosine-protein kinase ABL1 (Homo sapiens, UniProt P00519); test: Inhibition of ABL ACT labeling site in human Huh-7 cell lysate at 1 uM by KiNativ Profiling analysis relative to control; type: subcellular
Chain of Tyrosine-protein kinase ABL1 (P00519 whole entry): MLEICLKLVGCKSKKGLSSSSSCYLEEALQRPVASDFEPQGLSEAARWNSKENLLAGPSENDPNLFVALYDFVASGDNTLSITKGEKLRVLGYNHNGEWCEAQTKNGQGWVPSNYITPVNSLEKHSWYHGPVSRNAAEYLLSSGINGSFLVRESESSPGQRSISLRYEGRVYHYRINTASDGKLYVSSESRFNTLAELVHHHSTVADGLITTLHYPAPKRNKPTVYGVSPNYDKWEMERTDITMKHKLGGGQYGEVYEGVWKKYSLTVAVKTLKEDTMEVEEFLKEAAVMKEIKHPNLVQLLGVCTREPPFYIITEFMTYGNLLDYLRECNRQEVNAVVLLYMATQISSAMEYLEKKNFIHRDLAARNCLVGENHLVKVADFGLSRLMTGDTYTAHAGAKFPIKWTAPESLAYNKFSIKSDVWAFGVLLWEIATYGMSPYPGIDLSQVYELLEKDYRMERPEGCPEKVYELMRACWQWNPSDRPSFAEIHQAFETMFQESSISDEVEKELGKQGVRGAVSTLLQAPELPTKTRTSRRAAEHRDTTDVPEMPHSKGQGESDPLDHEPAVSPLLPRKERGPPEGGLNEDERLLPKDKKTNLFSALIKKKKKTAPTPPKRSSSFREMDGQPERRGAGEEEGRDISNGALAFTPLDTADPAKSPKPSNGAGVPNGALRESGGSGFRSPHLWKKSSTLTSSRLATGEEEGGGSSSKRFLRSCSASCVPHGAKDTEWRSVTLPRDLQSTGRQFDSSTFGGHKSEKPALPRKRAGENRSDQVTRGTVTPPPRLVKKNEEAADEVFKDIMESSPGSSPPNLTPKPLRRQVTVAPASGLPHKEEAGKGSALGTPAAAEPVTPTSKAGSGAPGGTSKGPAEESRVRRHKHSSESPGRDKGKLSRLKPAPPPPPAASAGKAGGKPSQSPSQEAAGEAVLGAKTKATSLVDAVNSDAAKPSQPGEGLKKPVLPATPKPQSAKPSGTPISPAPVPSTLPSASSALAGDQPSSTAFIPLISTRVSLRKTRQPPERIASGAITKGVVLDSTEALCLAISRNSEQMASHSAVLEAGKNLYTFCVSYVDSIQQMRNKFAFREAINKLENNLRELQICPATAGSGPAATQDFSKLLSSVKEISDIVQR

BaF3 [14] = test: Antiproliferative activity against parental mouse BaF3 cells assessed reduction in cell viability measured after 48 hrs by Celltiter-glo assay; type: functional, cell-based; conditions: BaF3, 48 h
[15] = Volume of distribution at steady state in Swiss albino mouse at 1 mg/kg, iv measured upto 24 hrs by LC/MS/MS analysis; type: ADME, organism-based; conditions: in vivo
In short: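 Blood was sampled at 0, 0.083, 0.25, 0.5, 1, 2, 4, 8, 12 and 24 h (three mice per point, K2EDTA). Plasma was precipitated with acetonitrile and quantified by LC/MS/MS (LLOQ 1.138 ng/mL).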

BaF3 [16] = test: Antiproliferative activity against parental mouse BaF3 cells harbouring Bcr/Abl assessed reduction in cell viability measured after 48 hrs by Celltiter-glo assay; type: functional, cell-based; conditions: BaF3, 48 h
In short: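 Cells were grown with serial dilutions of compound for 48 h, and viability was read by CellTiter-Glo. IC50 was derived from the dose–response curve. Parental Ba/F3 cells were grown in the presence of interleukin 3. The BCR-ABL line is BCR-ABL-dependent Ba/F3.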

[17] = target: T5, Mitogen-activated protein kinase kinase kinase 7 (Homo sapiens, UniProt O43318); test: Inhibition of TAK1 (unknown origin) Lys2 labeling site by KiNativ Profiling analysis
T5 sequence (O43318 whole entry): T4 sequence (whole entry)

[18] = target: T6, Tyrosine-protein kinase Fes/Fps (Homo sapiens, UniProt P07332); test: Inhibition of FES (unknown origin) by KiNativ Profiling analysis
T6 sequence (P07332 whole entry): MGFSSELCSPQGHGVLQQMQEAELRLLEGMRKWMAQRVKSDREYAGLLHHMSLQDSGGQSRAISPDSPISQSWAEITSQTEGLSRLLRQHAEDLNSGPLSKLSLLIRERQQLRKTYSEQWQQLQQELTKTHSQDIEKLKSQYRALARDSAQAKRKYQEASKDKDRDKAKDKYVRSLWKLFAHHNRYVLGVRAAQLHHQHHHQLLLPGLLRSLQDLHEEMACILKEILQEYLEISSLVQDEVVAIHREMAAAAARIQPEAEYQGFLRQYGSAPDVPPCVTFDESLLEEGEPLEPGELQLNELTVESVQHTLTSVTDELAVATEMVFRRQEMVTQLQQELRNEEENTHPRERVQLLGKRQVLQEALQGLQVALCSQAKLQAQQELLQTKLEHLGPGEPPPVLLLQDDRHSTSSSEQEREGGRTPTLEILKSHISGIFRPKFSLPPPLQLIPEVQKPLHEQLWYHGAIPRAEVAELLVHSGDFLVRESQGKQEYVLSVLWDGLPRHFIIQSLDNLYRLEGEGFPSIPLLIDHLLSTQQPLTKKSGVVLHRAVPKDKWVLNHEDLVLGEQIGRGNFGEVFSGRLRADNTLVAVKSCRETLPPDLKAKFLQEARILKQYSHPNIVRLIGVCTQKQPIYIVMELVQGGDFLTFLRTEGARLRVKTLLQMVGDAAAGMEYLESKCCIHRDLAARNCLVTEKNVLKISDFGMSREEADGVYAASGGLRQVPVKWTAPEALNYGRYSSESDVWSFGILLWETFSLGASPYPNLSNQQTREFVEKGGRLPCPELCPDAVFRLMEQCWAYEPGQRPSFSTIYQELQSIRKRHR

[19] = Tmax in Swiss albino mouse at 10 mg/kg, po measured upto 24 hrs by LC/MS/MS analysis; type: ADME, organism-based; conditions: in vivo; in short: as §2
[20] = target: T6, Tyrosine-protein kinase Fes/Fps; test: Inhibition of FES Lys1 labeling site in human Huh-7 cell lysate at 1 uM by KiNativ Profiling analysis relative to control; type: subcellular
MEF [21] = test: Inhibition of TGF-beta induced SMAD2 phosphorylation level in TAK1 deficient mouse MEF cells at low concentration incubated for 1 hr followed by TGF-beta stimulation by Western blot analysis; type: functional, cell-based
In short: (§3)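 TAK1-null MEFs grown in DMEM with 10% FBS, 2 mM L-glutamine and penicillin/streptomycin at 37 °C under 5% CO2. Inhibitors added 1 h before TGFβ (50 pM, 45 min). Cells lysed in ice-cold buffer with phosphatase and protease inhibitors, extracts cleared at 16000g, then p38 and SMAD2 phosphorylation assessed by Western blot.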

MEF [22] = test: Inhibition of IL-1 induced p38 MAPK phosphorylation level in TAK1 deficient mouse MEF cells at low concentration incubated for 1 hr followed by IL-1 stimulation by Western blot analysis; type: functional, cell-based
In short: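 WT and TAK1-null MEFs were grown in DMEM with 10% FBS, then held in 0.1% FBS for 16 h. Cells were pretreated with inhibitor for 1 h, then stimulated with mouse IL-1α (5 ng/mL, 10 min). Cells were lysed in ice-cold buffer, and extracts were cleared at 16000g and analysed by Western blot.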

MEF [23] = test: Inhibition of TGFbeta induced SMAD2 phosphorylation level in TAK1 deficient mouse MEF cells at low concentration incubated for 1 hr followed by TGFbeta stimulation by Western blot analysis
MEF [24] = test: Inhibition of TGF-beta induced p38 MAPK phosphorylation level in TAK1 deficient mouse MEF cells at low concentration incubated for 1 hr followed by TGF-beta stimulation by Western blot analysis; type: functional, cell-based; in short: as §3

t1/2 [1] [h] | IC50 [2] [nM] | F [3] [%] | Cmax [4] [ng/mL] | IC50 [5] [nM] | inhibition [6] [%] | AUClast [7] [ng·h/mL] | inhibition [8] [%] | Cmax [9] [ng/mL] | inhibition [10] [%] | AUClast [12] [ng·h/mL] | inhibition [13] [%] | Vdss [15] [L/kg] | IC50 [17] [nM] | Tmax [19] [h] | SMILES | IC50 (BaF3 [14]) [nM] | IC50 (BaF3 [16]) [nM] | also measured
2.94 | 18.2 | 38.6 | 317 | 149 | > 94 | 554 | 57.7 | 233 | 82.8 | 2136 | 59.6 | 5.42 | 41.1 | 4 | CCN1CCN(Cc2ccc(NC(=O)c3ccc(C)c(Oc4ncnc5[nH]c(C)cc45)c3)cc2C(F)(F)F)CC1 | > 10000 | 20 | IC50 [11]: 74.8 nM; IC50 [18]: 69.7 nM; inhibition [20]: 82.7%
 |  |  |  |  |  |  |  |  |  |  |  |  |  |  | COc1cc(O)c2c(c1)/C=C/C[C@H](O)[C@H](O)C(=O)/C=C\C[C@H](C)OC2=O |  |  | inhibition (MEF [21]): Active; inhibition (MEF [22]): Active; inhibition (MEF [23]): Active; inhibition (MEF [24]): Active
2.33 | 19.8 | 21.8 | 230.9 | 130 | > 86 | 236.6 | 77.7 | 134 | 85.2 | 516.2 | 74.2 | 9.5 | 44.9 | 2 | CCN1CCN(Cc2ccc(NC(=O)c3ccc(C)c(Oc4ncnc5[nH]ccc45)c3)cc2C(F)(F)F)CC1 | 8160 | 55 | 
